The term IC50 denotes the concentration that gives 50% inhibition.

SMILES strings stand for the structures. Calls of active or inactive are those of the source. The calls are words filed in the database; no cut-off is given here.

This note sets out measurements from ChEMBL document CHEMBL4118144, “Design, Synthesis, and Testing of Potent, Selective Hepsin Inhibitors via Application of an Automated Closed-Loop Optimization Platform” (J Med Chem, 2018).

Assay [1] has as its target T1, Serine protease hepsin (Homo sapiens, UniProt P05981). The assay is described as follows: Inhibition of doxycycline induced hepsin-mediated loss of desmosomal junctions in human MCF10A cells at 1 to 10 uM preincubated for 30 mins followed by doxycycline addition measured after 6 hrs by desmoglein 2 staining-based confocal immunofluorescence microscopic analysis. The assay is classed as cell-based. In a few lines: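 MCF10A-Indu20-hepsin cells on coverslips pretreated 30 min with 1 or 10 µM compound or DMSO, then 100 ng/mL Dox for 6 h. Desmoglein 2 immunofluorescence: continuous pericellular staining scored positive, discontinuous or absent scored negative. Cells counted in 10 fields per treatment across three biological replicates; reported as percentages.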

In assay [2] the target is T1, Serine protease hepsin. The assay can be described thus: Inhibition of doxycycline induced Hepsin in human MCF10A cells assessed as prevention in loss of HAI-1 level at 10 uM preincubated for 30 mins followed by doxycycline addition measured after 6 hrs by Immunoblot assay. The assay is classed as cell-based. In a few lines:
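MCF10A-Indu20-hepsin cells (Dox-inducible hepsin) pretreated 30 min with compound or DMSO, then hepsin induced with 100 ng/mL doxycycline for 6 h; HAI-1 protein scored by immunoblot.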

Assay [3] deals with T1, Serine protease hepsin. The assay can be described thus: Inhibition of recombinant Hepsin (unknown origin).
Assay [4] has as its target Urokinase-type plasminogen activator (Homo sapiens, UniProt P00749). The assay is described as follows: Inhibition of recombinant C-terminal His10-tagged human uPA (M1 to L431 residues) expressed in mouse NS0 cells using Z-GGR-AMC as substrate after 15 mins by automated fluorescence assay. In a few lines:
(§1)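 On-line assay integrated with the flow-synthesis platform: a 20 µL aliquot of each product solution captured automatically, HPLC-purified, then diluted and assayed.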

Assay [5] has as its target Serine protease hepsin (Homo sapiens, UniProt P05981, D161E/R162K). The assay is described as follows: Inhibition of recombinant C-terminal His10-tagged human Hepsin (R45 to […] residues) D161E/ R162K double mutant expressed in mouse NS0 cells using Boc-QRR-AMC as substrate after 15 mins by automated fluorescence assay. A digest of the protocol:
as §1

Assay [6] addresses T1, Serine protease hepsin. The assay can be described thus: Inhibition of hepsin-mediated conversion of Pro-HGF into active form in human Hs578T cells assessed as decrease in MET phosphorylation at 1 to 10 uM preincubated for 30 mins followed by recombinant human pro-HGF addition measured after 30 mins by immunoblot method. It is filed as cell-based. A digest of the protocol: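 Hs578T or HCC1937 breast cells incubated with DMSO or inhibitor, then 50 ng/mL recombinant human Pro-HGF added; MET pathway activation (phospho-MET) assessed by immunoblotting.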
(A western blot detects proteins with antibodies after separation by electrophoresis.)

In assay [7] the target is T1, Serine protease hepsin. The assay is described as follows: Inhibition of doxycycline induced Hepsin in human MCF10A cells using Boc-QRR-AMC as substrate preincubated for 24 hrs followed by doxycycline induction for 24 hrs and subsequent addition of substrate by fluorescence assay. It is filed as cell-based.

T1 sequence (P05981 1-162 limits assumed): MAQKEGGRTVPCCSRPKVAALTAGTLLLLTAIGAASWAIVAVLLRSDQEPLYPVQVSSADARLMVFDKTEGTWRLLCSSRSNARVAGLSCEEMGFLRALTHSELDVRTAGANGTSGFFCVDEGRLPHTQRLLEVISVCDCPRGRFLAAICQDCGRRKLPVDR
T1 sequence (P05981 163-417 limits assumed): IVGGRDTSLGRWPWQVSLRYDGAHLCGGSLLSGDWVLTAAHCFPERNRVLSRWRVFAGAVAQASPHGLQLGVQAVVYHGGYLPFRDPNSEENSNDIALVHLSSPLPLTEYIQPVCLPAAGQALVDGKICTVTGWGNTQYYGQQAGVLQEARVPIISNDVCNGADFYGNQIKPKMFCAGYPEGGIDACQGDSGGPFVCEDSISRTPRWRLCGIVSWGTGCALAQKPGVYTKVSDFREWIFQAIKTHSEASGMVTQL

As to `CCOC(=O)N1CCN(C(=O)[C@@H](Cc2cccc(C(=N)N)c2)NS(=O)(=O)c2c(C(C)C)cc(C(C)C)cc2C(C)C)CC1`, the inhibition result on Serine protease hepsin [1] and at Serine protease hepsin [2] was “inactive” throughout. Moreover, the IC50 was 3 µM on Serine protease hepsin [3], 0.285 µM in assay [4], 3.35 µM on Serine protease hepsin [5] and 6.49 µM against Serine protease hepsin [7]. The inhibition entry on Serine protease hepsin [6] is “Active”.
